Assay [1] can be described thus: Agonist activity at Hh receptor in mouse C3H10T1/2 cells assessed as fold increase in Gli1 expression at 5 uM by RT-PCR analysis relative to control. Type of assay: functional, C3H 10T1/2.
A short description of assay [2]: Agonist activity at LXR in mouse C3H10T1/2 cells assessed as fold increase in ABCA1 expression at 5 uM by RT-PCR analysis relative to control. The format is functional, C3H 10T1/2.
Assay [3] is described as follows: Selectivity ratio of agonist activity at Hh receptor over agonist activity at LXR in mouse C3H10T1/2 cells. The format is functional, C3H 10T1/2.
Assay [4] is described as follows: (§1) Agonist activity at Hh receptor in mouse C3H10T1/2 cells assessed as increase in Gli1 expression by RT-PCR analysis. The settings on record: C3H 10T1/2. Type of assay: functional, cell-based. The gist of the method: (§2)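 Dose-response in C3H10T1/2 and M2-10B4 cells. Read-out: mRNA of GLI1, PTCH (Hh) or ABCA1 (LXR), expressed relative to the DMSO control. EC50 values were derived from these curves.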

For assay [5], the system named is C3H 10T1/2. The assay is described as §1. Type of assay: functional, cell-based. The gist of the method:
as §2

The nature of assay [6]: (§3) Agonist activity at Hh receptor in mouse M210B4 cells assessed as increase in Gli1 expression by RT-PCR analysis. Type of assay: functional, cell-based. The gist of the method: as §2
Assay [7] has as its system M210B4. The assay is described as §3. Type of assay: functional, cell-based. The gist of the method: as §2
Assay [8] is described as follows: (§4) Agonist activity at Hh receptor in mouse C3H10T1/2 cells assessed as increase in Ptch expression by RT-PCR analysis. Type of assay: functional, cell-based. As to conditions: C3H 10T1/2. The gist of the method:
as §2

For assay [9], the system named is C3H 10T1/2. The assay is described as §4. Type of assay: functional, cell-based. The gist of the method: as §2
Assay [10] can be described thus: (§5) Agonist activity at Hh receptor in mouse M210B4 cells assessed as increase in Ptch expression by RT-PCR analysis. Type of assay: functional, cell-based. The gist of the method:
as §2

The test system of assay [11] is M210B4. The assay is described as §5. Type of assay: functional, cell-based. The gist of the method: as §2
Assay [12] can be described thus: Agonist activity at LXR in mouse C3H10T1/2 cells assessed as increase in ABCA1 expression by RT-PCR analysis. Type of assay: functional, cell-based. The settings on record: C3H 10T1/2. Summed up: as §2
Assay [13] in a line: Agonist activity at LXR in mouse M210B4 cells assessed as increase in ABCA1 expression by RT-PCR analysis. The format is functional, cell-based. The gist of the method:
as §2

The subject of assay [14] is C3H 10T1/2. The assay can be described thus: Selectivity ratio of EC50 for LXR to EC50 for Hh receptor in mouse C3H10T1/2 cells. The format is cell-based.
Assay [15] has as its system M210B4. The assay can be described thus: Selectivity ratio of EC50 for LXR to EC50 for Hh receptor in mouse M210B4 cells. The format is cell-based.
The test system of assay [16] is M210B4. In words: Agonist activity at Hh receptor in mouse M210B4 cells assessed as upregulation of Gli1 at 5 uM after 24 hrs by RT-PCR analysis relative to control. Type of assay: functional, cell-based. Summed up:
(§6)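 Read-out: GLI1 or PTCH mRNA in M2-10B4 cells. Cells were pretreated for 2 h with cyclopamine (5 μM), or left without it, then given OHC (5 μM). mRNA was measured after 24 h of incubation and expressed as fold induction over the DMSO control, set at 1. Data come from a representative experiment run in triplicate.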

Assay [17] has as its system M210B4. In words: Agonist activity at Hh receptor in mouse M210B4 cells assessed as upregulation of Ptch at 5 uM after 24 hrs by RT-PCR analysis relative to control. The format is functional, cell-based. The gist of the method:
as §6

Assay [18] deals with M210B4. In words: Agonist activity at Hh receptor in mouse M210B4 cells assessed as upregulation of Gli1 at 5 uM after 24 hrs by RT-PCR analysis in presence of cyclopamine relative to control. The format is functional, cell-based. Summed up: as §6
Assay [19] has as its system M210B4. The assay can be described thus: Agonist activity at Hh receptor in mouse M210B4 cells assessed as upregulation of Ptch at 5 uM after 24 hrs by RT-PCR analysis in presence of cyclopamine relative to control. The format is functional, cell-based. Summed up: as §6
Assay [20] relates to M210B4. In words: Induction of Hh receptor-mediated osteogenesis in mouse M210B4 cells assessed as fold increase in Osx expression at 5 uM after 24 hrs by RT-PCR analysis relative to control. Type of assay: cell-based. The gist of the method: (§7)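 M2-10B4 cells received OHC (5 μM), or the 20(S)-/22(S)-OHC pair (5 μM each). Osterix and alkaline phosphatase mRNA were measured at time points of 24, 48 and 96 h. Expression is relative to the DMSO control. Data come from a representative experiment run in triplicate.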

The subject of assay [21] is M210B4. In words: Induction of Hh receptor-mediated osteogenesis in mouse M210B4 cells assessed as fold increase in Osx expression at 5 uM after 48 hrs by RT-PCR analysis relative to control. The format is cell-based. Summed up:
as §7

Assay [22] has as its system M210B4. In words: Induction of Hh receptor-mediated osteogenesis in mouse M210B4 cells assessed as fold increase in Osx expression at 5 uM up to 96 hrs by RT-PCR analysis relative to control. Type of assay: cell-based. The gist of the method:
as §7

The subject of assay [23] is M210B4. The assay can be described thus: Induction of Hh receptor-mediated osteoblast formation in mouse M210B4 cells assessed as increase in ALP expression at 5 uM after 24 hrs by RT-PCR analysis relative to control. The format is cell-based. Summed up: as §7
Assay [24] relates to M210B4. The assay can be described thus: Induction of Hh receptor-mediated osteoblast formation in mouse M210B4 cells assessed as increase in ALP expression at 5 uM after 48 hrs by RT-PCR analysis relative to control. The format is cell-based. Summed up: as §7
Assay [25] has as its system M210B4. In words: Induction of Hh receptor-mediated osteoblast formation in mouse M210B4 cells assessed as increase in ALP expression at 5 uM up to 96 hrs by RT-PCR analysis relative to control. Type of assay: cell-based. The gist of the method: as §7
In assay [26] the test system is M210B4. In words: Ratio of EC50 for Hh receptor in mouse M210B4 cells to EC50 for Hh receptor in mouse C3H10T1/2 cells. Type of assay: cell-based.

Results on 13 compounds are retold here after ChEMBL document CHEMBL2157936, “Structure-activity relationships for side chain oxysterol agonists of the hedgehog signaling pathway” (ACS Med Chem Lett, 2012).

Each structure is given as a SMILES string. Activity calls are given as the source filed them. No cut-off for these calls is given here. Where only a bound is given, the exact number is not on record here.

On to `C[C@H](C(=O)CCC(C)(C)O)[C@H]1CC[C@H]2[C@@H]3CC=C4C[C@@H](O)CC[C@]4(C)[C@H]3CC[C@]12C`, for which the “fold change (FC)” value in [1] is given as 6; in [2], 21.7.

Take `CC(C)CC[C@@H](O)[C@@H](C)[C@H]1CC[C@H]2[C@@H]3CC=C4C[C@@H](O)CC[C@]4(C)[C@H]3CC[C@]12C` [22(R)-HYDROXYCHOLESTEROL]: the “fold change (FC)” value in assay [1] amounted to 4.7; in assay [2], 24.1.

On to `CC(C)CCC[C@@H](C)[C@H]1CC[C@H]2[C@@H]3[C@@H](O)C=C4C[C@@H](O)CC[C@]4(C)[C@H]3CC[C@]12C`, for which the “fold change (FC)” value in [1] is listed as 1.6; in assay [2], 0.6. Also, in assay [3], the Selectivity ratio was 2.6.

`CC(C)CC[C@H](O)[C@@H](C)[C@H]1CC[C@H]2[C@@H]3CC=C4C[C@@H](O)CC[C@]4(C)[C@H]3CC[C@]12C`: the “fold change (FC)” value in assay [1] is on record as 52.5; in assay [2] it was 2.3. For the same compound, the Selectivity ratio in [3] came out at 22.8.

On to `CC(C)(O)CC[C@](C)(O)[C@H]1CC[C@H]2[C@@H]3CC=C4C[C@@H](O)CC[C@]4(C)[C@H]3CC[C@@]21C`, for which the “fold change (FC)” value is 18.1 in [1] and 10.3 in assay [2]. The Selectivity ratio in assay [3] was 1.8.

Take `C[C@H](CCO)[C@H]1CC[C@H]2[C@@H]3CC=C4C[C@@H](O)CC[C@]4(C)[C@H]3CC[C@]12C`: the entries for the “fold change (FC)” value in assay [1] and in assay [2] were 4.1 and 0.4, respectively. Moreover, the Selectivity ratio in assay [3] turned out to be 10.4.

In the case of `CC(C)C[C@@H](O)C[C@@H](C)[C@H]1CC[C@H]2[C@@H]3CC=C4C[C@@H](O)CC[C@]4(C)[C@H]3CC[C@]12C`, the “fold change (FC)” value in [1] was 87.1; in assay [2], 4.9; with M210B4 [20], 5; with M210B4 [21], over 30. Further, the Selectivity ratio in assay [3] is 17.8. For the same compound, the EC50 (in general, the concentration at which the effect is half-maximal) in assay [4] worked out at 540 nM; in [6], 570 nM; in assay [8], 650 nM; in assay [10] it was 580 nM; in assay [12] it was 1530 nM; in assay [13], 1540 nM. Moreover, the Activity entry in the assay with C3H 10T1/2 [5], with M210B4 [7], in the assay with C3H 10T1/2 [9] and in the assay on M210B4 [11] was “Dose-dependent effect” throughout. Moreover, the Ratio EC50 with C3H 10T1/2 [14] stood at 3; in the assay on M210B4 [15] it was 3; in the assay with M210B4 [26], 1.06. The result in the assay on M210B4 [16], with M210B4 [17], in the assay on M210B4 [22], with M210B4 [23], with M210B4 [24] and in the assay with M210B4 [25] was Active. In addition, the outcome in the assay on M210B4 [18] and in the assay on M210B4 [19] was inactive.

As for `CC(C)CCC[C@](C)(O)[C@H]1CC[C@H]2[C@@H]3CC=C4C[C@@H](O)CC[C@]4(C)[C@H]3CC[C@@]21C`, the “fold change (FC)” value is given as 91.8 in [1] and 13.4 in [2]. For the same compound, the Selectivity ratio in assay [3] was 6.8.

Take `C[C@H](C(O)CCC(C)(C)O)[C@H]1CC[C@H]2[C@@H]3CC=C4C[C@@H](O)CC[C@]4(C)[C@H]3CC[C@]12C` (mixture of isomers): the “fold change (FC)” value in assay [1] turned out to be 1; in [2] it was 0.9.

As for `CC(C)C[C@H](O)C[C@@H](C)[C@H]1CC[C@H]2[C@@H]3CC=C4C[C@@H](O)CC[C@]4(C)[C@H]3CC[C@]12C`, the results for the “fold change (FC)” value in assay [1] and in [2] were 32.4 and 3.6, respectively. The Selectivity ratio in [3] is listed as 9.

Regarding `C[C@@H]([C@H]1CC[C@H]2[C@@H]3CC=C4C[C@@H](O)CC[C@]4(C)[C@H]3CC[C@]12C)[C@@H](O)CCC(C)(C)O`, the “fold change (FC)” value in assay [1] came out at 9.9; in assay [2] it was 2.9. Also, in assay [3], the Selectivity ratio worked out at 3.4.

As to `CC(C)(O)CCC[C@](C)(O)[C@H]1CC[C@H]2[C@@H]3CC=C4C[C@@H](O)CC[C@]4(C)[C@H]3CC[C@@]21C`, the “fold change (FC)” value in [1] stood at 107.8; in assay [2], 26.3. Also, in assay [3], the Selectivity ratio is 4.1.

Turning to `C[C@H](CCCC(C)(C)O)[C@H]1CC[C@H]2[C@@H]3CC=C4C[C@@H](O)CC[C@]4(C)[C@H]3CC[C@]12C`, the results for the “fold change (FC)” value in [1] and in [2] were 69.9 and 9.8, respectively. Also, the Selectivity ratio in [3] was found to be 7.1.
